Results taken from ChEMBL document CHEMBL1137814, “Bitungolides A-F, new polyketides from the Indonesian sponge Theonella cf. swinhoei” (J Nat Prod, 2002).
The source made the active and inactive calls. The rule behind the calls is not given here.

Columns and labels:
[1] = Inhibition of PTP-S2
Outline: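 PTP-S2 overexpressed in E. coli BL21(DE3). Phosphatase assays run in triplicate. Compounds tested at 10 µg/mL, with tautomycin at 30 ng/mL as reference.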

Oryctolagus cuniculus = organism: Oryctolagus cuniculus; experiment: Inhibition of rabbit muscle PP1
Outline: (§1)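 PP1 (rabbit skeletal muscle) and PP2A (human red blood cells), commercial enzymes. In vitro assays run in duplicate. Compounds tested at 10 µg/mL, with tautomycin at 30 ng/mL as reference.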

[2] = Cytotoxicity against rat 3Y1 cells at 10 ug/ml by flow cytometry; format: cell-based
Outline: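 Rat normal fibroblast 3Y1 cells grown in Dulbecco's modified MEM with 10% fetal calf serum, humidified 5% CO2. Cell-cycle progression after treatment assessed by flow cytometry.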

[3] = biological target: Dual specificity protein phosphatase 3 (Homo sapiens) (UniProt P51452); experiment: Inhibition of VHR expressed in Escherichia coli BL21([…])
Outline: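 VHR dual-specificity phosphatase overexpressed in E. coli BL21(DE3). Assays run in triplicate. Compounds tested at 100 µg/mL (some at 30 µg/mL). References were tautomycin at 30 ng/mL and RK-682 at 10 µg/mL.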

Homo sapiens = organism: Homo sapiens; experiment: Inhibition of PP2A from human red blood cells; outline: as §1
3Y1 cell line = experiment: Induction of morphological changes in rat 3Y1 cells by indirect immunofluorescence technique; format: functional, cell-based
Outline: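 3Y1 rat fibroblasts cultured in DMEM plus 10% fetal calf serum under humidified 5% CO2. Cytoskeletal changes after treatment visualized by indirect immunofluorescence microscopy.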

brain [4] = experiment: Induction of microtubule assembly in bovine brain cells by turbidimetric assay; format: cell-based; conditions: Bos taurus
Outline: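 Turbidity assay: microtubule protein at 2.0 mg/mL in Mes buffer incubated at 37 °C. Absorbance at 350 nm followed over time.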

brain [5] = experiment: Induction of actin assembly in bovine brain cells by turbidimetric assay; format: cell-based; conditions: Bos taurus

Sequence of Dual specificity protein phosphatase 3 (Homo sapiens) (P51452 whole entry, looked up): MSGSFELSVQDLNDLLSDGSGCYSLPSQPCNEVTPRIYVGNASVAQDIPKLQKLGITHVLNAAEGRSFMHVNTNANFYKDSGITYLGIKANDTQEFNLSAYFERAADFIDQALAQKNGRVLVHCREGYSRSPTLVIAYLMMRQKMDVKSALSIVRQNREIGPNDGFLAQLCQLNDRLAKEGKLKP

SMILES	Activity [1]	Activity (Oryctolagus cuniculus)	Activity [3]	Activity (Homo sapiens)	Activity [2]	Activity (3Y1 cell line)	Activity (brain [4])	Activity (brain [5])
CC[C@@H]1C=CC(=O)O[C@@H]1[C@H](C)C[C@@H](C)[C@@H](O)C[C@H](O)/C=C\C=C/c1cccc(O)c1Cl [BITUNGOLIDE A]	inactive	inactive	inactive	inactive	Active	inactive	inactive	inactive
CC[C@@H]1C=CC(=O)O[C@@H]1[C@H](C)C[C@@H](C)[C@@H](O)C[C@H](O)/C=C/C=C/c1cccc(O)c1Cl [BITUNGOLIDE B]	inactive	inactive	inactive	inactive	Active	inactive	inactive	inactive
CC[C@@H]1C=CC(=O)O[C@@H]1[C@H](C)C[C@@H](C)[C@@H](O)C[C@H](O)/C=C\C=C\c1cccc(O)c1Cl [BITUNGOLIDE C]	inactive	inactive	inactive	inactive	Active	inactive	inactive	inactive
CC[C@@H]1C=CC(=O)O[C@@H]1[C@H](C)C[C@@H](C)[C@@H](O)C[C@H](O)/C=C/C=C\c1cccc(O)c1Cl [BITUNGOLIDE D]	inactive	inactive	inactive	inactive	Active	inactive	inactive	inactive

Second part, led by results:

Activity [1]	Activity (Oryctolagus cuniculus)	Activity [3]	Activity (Homo sapiens)	SMILES	Activity [2]	Activity (3Y1 cell line)	Activity (brain [4])	Activity (brain [5])
inactive	inactive	inactive	inactive	CC[C@@H]1C=CC(=O)O[C@@H]1[C@H](C)C[C@@H](C)[C@@H](O)C[C@H](O)/C=C/C=C/c1ccccc1 [BITUNGOLIDE E]	Active	inactive	inactive	inactive
inactive	inactive	inactive	inactive	CC[C@@H]1C=CC(=O)O[C@@H]1[C@H](C)CC[C@@H](O)C[C@H](O)/C=C/C=C/c1ccccc1 [BITUNGOLIDE F]	Active	inactive	inactive	inactive
